Reference: ChEMBL document CHEMBL1147951, “Synthesis and antimicrobial activity of symmetrical two-tailed dendritic tricarboxylato amphiphiles” (2007)
In brackets after ≈: the same amount, converted by molar mass.

Columns and labels:
Assay type in all cases: functional
Escherichia coli = experiment: Antimicrobial activity against Escherichia coli by broth microdilution assay
Summary of the method: (§1)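 Strains were E. coli strain C (ATCC 13706) and K. pneumoniae ATCC 4352, grown from a single colony in 1/10-strength BHI broth + 0.2% sucrose and adjusted with buffered saline gelatin to McFarland No. 1. Twofold dilution series of compound in triethanolamine/water used doubled medium and inoculum volumes. Plates were incubated at 37 °C and turbidity was scored visually on day 7. MIC, run in triplicate, was the lowest concentration giving a prominent visible turbidity decrease.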

Staphylococcus aureus [1] = experiment: Antimicrobial activity against Staphylococcus aureus by broth microdilution assay
Summary of the method: (§2)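 Twofold dilution series of amphiphile (dissolved in aqueous triethanolamine, pH 8–9) in 1/10-strength Brain Heart Infusion Broth with 0.2% sucrose. Inoculum from a single-colony broth culture, diluted with buffered saline gelatin to No. 1 McFarland turbidity. Incubated at 30 °C; turbidity scored visually on day 4. MIC = lowest concentration giving a prominent visible decrease in turbidity; triplicate.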

Micrococcus luteus = experiment: Antimicrobial activity against Micrococcus luteus by broth microdilution assay
Summary of the method: (§3)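 Compounds were dissolved in aqueous triethanolamine (stock pH 8–9) and serially diluted twofold in 1/10-strength BHI broth + 0.2% sucrose. Inocula were adjusted with buffered saline gelatin to McFarland No. 1; for A. niger, spores were scraped from PDA. Plates were incubated at 30 °C and turbidity was scored visually on day 4. MIC, run in triplicate, was the lowest concentration giving a prominent visible decrease in turbidity.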

Klebsiella pneumoniae = experiment: Antimicrobial activity against Klebsiella pneumoniae by broth microdilution assay; summary of the method: as §1
Candida albicans = experiment: Antimicrobial activity against Candida albicans by broth microdilution assay; summary of the method: as §3
[2] = tested on: Mycolicibacterium smegmatis; experiment: Antimicrobial activity against Mycobacterium smegmatis by broth microdilution assay
Summary of the method: (§4)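 Strains were L. plantarum ATCC 14917, precultured in TSB, and M. smegmatis ATCC 607, precultured in Middlebrook 7H9. Inocula were diluted with buffered saline gelatin to McFarland No. 1. Twofold dilutions of compound in aqueous triethanolamine were made in 1/10-strength BHI broth + 0.2% sucrose and mixed with an equal volume of inoculum. Plates were incubated at 30 °C and scored visually for turbidity on day 4. MIC was determined in triplicate.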

Aspergillus niger = experiment: Antimicrobial activity against Aspergillus niger by broth microdilution assay; summary of the method: as §3
Cryptococcus neoformans = experiment: Antimicrobial activity against Cryptococcus neoformans by broth microdilution assay; summary of the method: as §3
[3] = tested on: Lactiplantibacillus plantarum; experiment: Antimicrobial activity against Lactobacillus plantarum by broth microdilution assay; summary of the method: as §4
Saccharomyces cerevisiae = experiment: Antimicrobial activity against Saccharomyces cerevisiae by broth microdilution assay; summary of the method: as §3
Staphylococcus aureus [4] = experiment: Antimicrobial activity against methicillin-resistant Staphylococcus aureus by broth microdilution assay; summary of the method: as §2

| SMILES | MIC (Escherichia coli) | MIC (Staphylococcus aureus [1]) | MIC (Micrococcus luteus) | MIC (Klebsiella pneumoniae) | MIC (Candida albicans) | MIC [2] | MIC (Aspergillus niger) | MIC (Cryptococcus neoformans) | MIC [3] | MIC (Saccharomyces cerevisiae) | MIC (Staphylococcus aureus [4]) |
| --- | --- | --- | --- | --- | --- | --- | --- | --- | --- | --- | --- |
| CCCCCCCCCCCC(CCCCCCCCCCC)NC(=O)NC(CCC(=O)O)(CCC(=O)O)CCC(=O)O | 2500 µM (≈ 1530 µg/mL) | > 10000 µM | > 10000 µM | > 10000 µM | > 10000 µM | 640 µM (≈ 392 µg/mL) | 10000 µM (≈ 6130 µg/mL) | 7.2 µM (≈ 4.41 µg/mL) | 10000 µM (≈ 6130 µg/mL) | 1300 µM (≈ 797 µg/mL) |  |
| CCCCCCCCN(CCCCCCCC)C(=O)NC(CCC(=O)O)(CCC(=O)O)CCC(=O)O | 760 µM (≈ 391 µg/mL) | > 12000 µM | 3000 µM (≈ 1540 µg/mL) | > 1100 µM | 190 µM (≈ 97.8 µg/mL) | 1500 µM (≈ 772 µg/mL) | 380 µM (≈ 196 µg/mL) | 550 µM (≈ 283 µg/mL) | 1500 µM (≈ 772 µg/mL) | 380 µM (≈ 196 µg/mL) | 3000 µM (≈ 1540 µg/mL) |
| CCCCCCCCCN(CCCCCCCCC)C(=O)NC(CCC(=O)O)(CCC(=O)O)CCC(=O)O | 1400 µM (≈ 760 µg/mL) | > 12000 µM | 12000 µM (≈ 6510 µg/mL) | > 1000 µM | > 12000 µM | 1400 µM (≈ 760 µg/mL) | 5800 µM (≈ 3150 µg/mL) | 260 µM (≈ 141 µg/mL) | 12000 µM (≈ 6510 µg/mL) | 720 µM (≈ 391 µg/mL) | 12000 µM (≈ 6510 µg/mL) |
| CCCCCCCCCCN(CCCCCCCCCC)C(=O)NC(CCC(=O)O)(CCC(=O)O)CCC(=O)O | 2700 µM (≈ 1540 µg/mL) | > 11000 µM | 11000 µM (≈ 6280 µg/mL) | > 1000 µM | > 11000 µM | 680 µM (≈ 388 µg/mL) | 11000 µM (≈ 6280 µg/mL) | 62 µM (≈ 35.4 µg/mL) | 11000 µM (≈ 6280 µg/mL) | 2700 µM (≈ 1540 µg/mL) | 11000 µM (≈ 6280 µg/mL) |
| CCCCCCCCCC(CCCCCCCCC)NC(=O)NC(CCC(=O)O)(CCC(=O)O)CCC(=O)O | 350 µM (≈ 195 µg/mL) |  | > 11000 µM | > 11000 µM | > 11000 µM | 350 µM (≈ 195 µg/mL) | 2800 µM (≈ 1560 µg/mL) | 64 µM (≈ 35.6 µg/mL) | 5600 µM (≈ 3120 µg/mL) | 2800 µM (≈ 1560 µg/mL) |  |
| CCCCCCCCCCC(CCCCCCCCCC)NC(=O)NC(CCC(=O)O)(CCC(=O)O)CCC(=O)O | 2700 µM (≈ 1580 µg/mL) |  | > 11000 µM | > 11000 µM | > 11000 µM | 330 µM (≈ 193 µg/mL) | 11000 µM (≈ 6430 µg/mL) | 15 µM (≈ 8.77 µg/mL) | 5300 µM (≈ 3100 µg/mL) | 2700 µM (≈ 1580 µg/mL) |  |
| CCCCCCCCCCCCCCCCCCNC(=O)NC(CCC(=O)O)(CCC(=O)O)CCC(=O)O | 130 µM (≈ 70.6 µg/mL) | 1400 µM (≈ 760 µg/mL) | > 12000 µM | 260 µM (≈ 141 µg/mL) | 1400 µM (≈ 760 µg/mL) | 33 µM (≈ 17.9 µg/mL) | 1400 µM (≈ 760 µg/mL) | 90 µM (≈ 48.8 µg/mL) | 1400 µM (≈ 760 µg/mL) | 130 µM (≈ 70.6 µg/mL) | 720 µM (≈ 391 µg/mL) |
| CCCCCCCCCCCCCCCCCCCCCCNC(=O)NC(CCC(=O)O)(CCC(=O)O)CCC(=O)O | 120 µM (≈ 71.9 µg/mL) | 1300 µM (≈ 779 µg/mL) | > 10000 µM | 470 µM (≈ 281 µg/mL) | 2600 µM (≈ 1560 µg/mL) | 120 µM (≈ 71.9 µg/mL) | 5200 µM (≈ 3110 µg/mL) | 5200 µM (≈ 3110 µg/mL) | 950 µM (≈ 569 µg/mL) | 30 µM (≈ 18 µg/mL) | 1300 µM (≈ 779 µg/mL) |
| CCCCCCCN(CCCCCCC)C(=O)NC(CCC(=O)O)(CCC(=O)O)CCC(=O)O | 3200 µM (≈ 1560 µg/mL) | > 13000 µM | 6400 µM (≈ 3110 µg/mL) | > 1200 µM | 1600 µM (≈ 779 µg/mL) | 3200 µM (≈ 1560 µg/mL) | 800 µM (≈ 389 µg/mL) | 1200 µM (≈ 584 µg/mL) | 6400 µM (≈ 3110 µg/mL) | 800 µM (≈ 389 µg/mL) | 3200 µM (≈ 1560 µg/mL) |
| CCCCCCCCCCCCCCCCNC(=O)NC(CCC(=O)O)(CCC(=O)O)CCC(=O)O | 140 µM (≈ 72.1 µg/mL) | 760 µM (≈ 391 µg/mL) | > 12000 µM | 280 µM (≈ 144 µg/mL) | 47 µM (≈ 24.2 µg/mL) | 140 µM (≈ 72.1 µg/mL) | 3000 µM (≈ 1540 µg/mL) | 47 µM (≈ 24.2 µg/mL) | 6100 µM (≈ 3140 µg/mL) | 550 µM (≈ 283 µg/mL) | 6100 µM (≈ 3140 µg/mL) |
| CCCCCCCCCCCCC(CCCCCCCCCCCC)NC(=O)NC(CCC(=O)O)(CCC(=O)O)CCC(=O)O | 2400 µM (≈ 1540 µg/mL) | > 9800 µM | > 9800 µM | > 9800 µM | > 9800 µM | 1200 µM (≈ 769 µg/mL) | 9800 µM (≈ 6280 µg/mL) | 6.9 µM (≈ 4.42 µg/mL) | 9800 µM (≈ 6280 µg/mL) | 610 µM (≈ 391 µg/mL) |  |
| CCCCCCCCCCCCCCCCCCCCNC(=O)NC(CCC(=O)O)(CCC(=O)O)CCC(=O)O | 62 µM (≈ 35.4 µg/mL) | 1400 µM (≈ 799 µg/mL) | > 11000 µM | 250 µM (≈ 143 µg/mL) | 2700 µM (≈ 1540 µg/mL) | 62 µM (≈ 35.4 µg/mL) | 680 µM (≈ 388 µg/mL) | 2700 µM (≈ 1540 µg/mL) | 1400 µM (≈ 799 µg/mL) | 120 µM (≈ 68.5 µg/mL) | 1400 µM (≈ 799 µg/mL) |
| CCCCCCCCCCCN(CCCCCCCCCCC)C(=O)NC(CCC(=O)O)(CCC(=O)O)CCC(=O)O | 2600 µM (≈ 1560 µg/mL) | > 10000 µM | 10000 µM (≈ 5990 µg/mL) | > 950 µM | > 10000 µM | 650 µM (≈ 389 µg/mL) | 10000 µM (≈ 5990 µg/mL) | > 950 µM | 10000 µM (≈ 5990 µg/mL) | 5200 µM (≈ 3110 µg/mL) | 10000 µM (≈ 5990 µg/mL) |
| CCCCCCCC(CCCCCCC)NC(=O)NC(CCC(=O)O)(CCC(=O)O)CCC(=O)O | 3100 µM (≈ 1550 µg/mL) |  | > 12000 µM | > 12000 µM | 3100 µM (≈ 1550 µg/mL) | 3100 µM (≈ 1550 µg/mL) | 6200 µM (≈ 3100 µg/mL) | 1100 µM (≈ 551 µg/mL) | 6200 µM (≈ 3100 µg/mL) | 6200 µM (≈ 3100 µg/mL) |  |
| CCCCCCCCC(CCCCCCCC)NC(=O)NC(CCC(=O)O)(CCC(=O)O)CCC(=O)O | 1500 µM (≈ 793 µg/mL) |  | > 12000 µM | > 12000 µM | 740 µM (≈ 391 µg/mL) | 1500 µM (≈ 793 µg/mL) | 5900 µM (≈ 3120 µg/mL) | 270 µM (≈ 143 µg/mL) | 5900 µM (≈ 3120 µg/mL) | 3000 µM (≈ 1590 µg/mL) |  |
| CCCCCCCCCCCCCCNC(=O)NC(CCC(=O)O)(CCC(=O)O)CCC(=O)O | 290 µM (≈ 141 µg/mL) | 6400 µM (≈ 3110 µg/mL) | > 13000 µM | 290 µM (≈ 141 µg/mL) | 1600 µM (≈ 779 µg/mL) | 580 µM (≈ 282 µg/mL) | 6400 µM (≈ 3110 µg/mL) | 1600 µM (≈ 779 µg/mL) | 6400 µM (≈ 3110 µg/mL) | 580 µM (≈ 282 µg/mL) | 6400 µM (≈ 3110 µg/mL) |
